# Legend:
# SF-268 = experiment: Cytotoxicity against human SF268 cells after 24 hrs by SRB assay; format: functional; conditions: SF-268, 24 h
# Procedure, shortened: (§1)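 NCI 60-line screen. Cells in RPMI 1640 with 5% FBS and 2 mM L-glutamine, seeded at 5,000–40,000 cells/well by doubling time, then incubated 24 h at 37 °C, 5% CO2 before dosing. Time-zero plates fixed with TCA at drug addition. DMSO stocks diluted in medium with gentamicin to five concentrations, […]. Protein read by SRB staining. GI50, TGI and LC50 derived relative to control and time-zero.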
# SK-MEL-2 = experiment: Cytotoxicity against human SK-MEL-2 cells after 24 hrs by SRB assay; format: functional; conditions: SK-MEL-2, 24 h; procedure, shortened: as §1
# SR = experiment: Cytotoxicity against human SR cells after 24 hrs by SRB assay; format: cell-based
# Procedure, shortened: (§2)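 NCI 60-cell-line screen: cells grown in RPMI 1640 with 5% FBS and 2 mM L-glutamine, seeded at 5,000–40,000 cells/well by doubling time, and preincubated 24 h at 37 °C in 5% CO2. Time-zero plates were TCA-fixed. DMSO stocks were diluted in medium with gentamicin to five concentrations (100, 10, 1.0, 0.1, […]). Protein was read by SRB, and GI50, TGI and LC50 were derived against time-zero.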
# SW-620 [1] = experiment: (§3) Cytotoxicity against human SW620 cells after 24 hrs by SRB assay; format: functional; conditions: SW-620, 24 h
# Procedure, shortened: (§4)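 NCI 60-cell screen. Cells are grown in RPMI 1640 with 5% FBS and 2 mM L-glutamine and seeded at 5,000–40,000 cells/well according to doubling time. They are preincubated 24 h at 37 °C in 5% CO2, and Tz plates are TCA-fixed at drug addition. Drug stock is in DMSO, diluted in medium with gentamicin, and tested at five concentrations (100, 10, 1.0, 0.1, […]). Protein is read by SRB staining. GI50, TGI and LC50 are derived relative to time-zero and control wells.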
# SK-MEL-5 = experiment: Cytotoxicity against human SK-MEL-5 cells after 24 hrs by SRB assay; format: cell-based; conditions: sk-mel-5, 24 h
# Procedure, shortened: (§5)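 NCI 60-cell screen. Cells grown in RPMI 1640 with 5% FBS and 2 mM L-glutamine, seeded at 5,000–40,000 cells/well, preincubated 24 h at 37 °C in 5% CO2. Drug stock in DMSO, diluted in medium with gentamicin; five final concentrations, 100, 10, 1.0, 0.1 and […]. Time-zero plates were TCA-fixed. Protein read by SRB staining; GI50, TGI and LC50 taken relative to time-zero.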
# HCT-15 = experiment: Cytotoxicity against human HCT15 cells after 24 hrs by SRB assay; format: functional; conditions: HCT-15, 24 h; procedure, shortened: as §1
# COLO 205 = experiment: Cytotoxicity against human COLO205 cells after 24 hrs by SRB assay; format: cell-based; conditions: colo 205, 24 h; procedure, shortened: as §5
# NCI-H322M = experiment: Cytotoxicity against human NCI-H322M cells after 24 hrs by SRB assay; format: functional; procedure, shortened: as §1
# OVCAR-3 = experiment: Cytotoxicity against human OVCAR3 cells after 24 hrs by SRB assay; format: functional; conditions: OVCAR-3, 24 h; procedure, shortened: as §1
# UACC-62 = experiment: Cytotoxicity against human UACC62 cells after 24 hrs by SRB assay; format: functional; conditions: UACC-62, 24 h; procedure, shortened: as §4
# SF-539 = experiment: Cytotoxicity against human SF539 cells after 24 hrs by SRB assay; format: cell-based; conditions: sf-539, 24 h; procedure, shortened: as §5
# OVCAR-5 = experiment: Cytotoxicity against human OVCAR5 cells after 24 hrs by SRB assay; format: functional; conditions: OVCAR-5, 24 h; procedure, shortened: as §1
# SW-620 [2] = experiment: as §3; format: cell-based; conditions: sw-620, 24 h; procedure, shortened: as §2
# RXF 393 = experiment: Cytotoxicity against human RXF393 cells after 24 hrs by SRB assay; format: functional; conditions: RXF 393, 24 h; procedure, shortened: as §1
# OVCAR-4 [3] = experiment: (§6) Cytotoxicity against human OVCAR4 cells after 24 hrs by SRB assay; format: cell-based; conditions: ovcar-4, 24 h; procedure, shortened: as §5
# OVCAR-4 [4] = experiment: as §6; format: functional; conditions: OVCAR-4, 24 h; procedure, shortened: as §1
# SNB-75 = experiment: Cytotoxicity against human SNB75 cells after 24 hrs by SRB assay; format: cell-based; conditions: snb-75, 24 h; procedure, shortened: as §2
# CAKI-1 = experiment: Cytotoxicity against human CAKI-1 cells after 24 hrs by SRB assay; format: cell-based; conditions: caki-1, 24 h; procedure, shortened: as §5
# HOP-92 = experiment: Cytotoxicity against human HOP92 cells after 24 hrs by SRB assay; format: functional; conditions: HOP-92, 24 h; procedure, shortened: as §1
# SK-MEL-28 = experiment: Cytotoxicity against human SK-MEL-28 cells after 24 hrs by SRB assay; format: cell-based; conditions: sk-mel-28, 24 h; procedure, shortened: as §5
# LOX IMVI = experiment: Cytotoxicity against human LOXIMVI cells after 24 hrs by SRB assay; format: functional; procedure, shortened: as §1
# UACC-257 [5] = experiment: (§7) Cytotoxicity against human UACC257 cells after 24 hrs by SRB assay; format: functional; conditions: UACC-257, 24 h; procedure, shortened: as §4
# IGROV-1 = experiment: Cytotoxicity against human IGROV1 cells after 24 hrs by SRB assay; format: functional; conditions: IGROV-1, 24 h; procedure, shortened: as §1
# Malme-3M [6] = experiment: (§8) Cytotoxicity against human MALME-3M cells after 24 hrs by SRB assay; format: cell-based; procedure, shortened: as §5
# Malme-3M [7] = experiment: as §8; format: functional; procedure, shortened: as §1
# NCI-H226 = experiment: Cytotoxicity against human NCI-H226 cells after 24 hrs by SRB assay; format: cell-based; conditions: nci-h226, 24 h; procedure, shortened: as §5
# NCI-H460 = experiment: Cytotoxicity against human NCI-H460 cells after 24 hrs by SRB assay; format: cell-based; conditions: nci-h460, 24 h; procedure, shortened: as §5
# EKVX = experiment: Cytotoxicity against human EKVX cells after 24 hrs by SRB assay; format: functional; procedure, shortened: as §1
# MDA-MB-435 = experiment: Cytotoxicity against human MDA-MB-435 cells after 24 hrs by SRB assay; format: functional; conditions: MDA-MB-435, 24 h; procedure, shortened: as §1
# HOP-62 = experiment: Cytotoxicity against human HOP62 cells after 24 hrs by SRB assay; format: functional; conditions: HOP-62, 24 h; procedure, shortened: as §1
# NCI-H23 = experiment: Cytotoxicity against human NCI-H23 cells after 24 hrs by SRB assay; format: cell-based; conditions: nci-h23, 24 h; procedure, shortened: as §5
# SF-295 = experiment: Cytotoxicity against human SF295 cells after 24 hrs by SRB assay; format: cell-based; conditions: sf-295, 24 h; procedure, shortened: as §5
# UACC-257 [8] = experiment: as §7; format: cell-based; conditions: uacc-257, 24 h; procedure, shortened: as §2
# TK-10 = experiment: Cytotoxicity against human TK10 cells after 24 hrs by SRB assay; format: cell-based; conditions: tk-10, 24 h; procedure, shortened: as §2
# MDA-MB-231 = experiment: Cytotoxicity against human MDA-MB-231 cells after 24 hrs by SRB assay; format: functional; conditions: MDA-MB-231, 24 h; procedure, shortened: as §1
smiles,measurement,setting,value
O=C(/C=C/c1cc2ccccc2[nH]c1=O)c1ccc(Cl)cc1,GI50,SF-268,7.15 µM
same,TGI,SF-268,63.1 µM
same,GI50,SK-MEL-2,8.55 µM
same,TGI,SK-MEL-2,25.7 µM
same,LC50,SR,> 100 µM
same,GI50,SW-620 [1],3.38 µM
same,TGI,SW-620 [1],12.1 µM
same,LC50,SK-MEL-5,> 100 µM
same,GI50,HCT-15,3.18 µM
same,TGI,HCT-15,20.2 µM
same,LC50,COLO 205,> 100 µM
same,GI50,NCI-H322M,13.4 µM
same,TGI,NCI-H322M,79 µM
same,GI50,OVCAR-3,5.9 µM
same,TGI,OVCAR-3,30.9 µM
same,GI50,UACC-62,5.71 µM
same,TGI,UACC-62,54.3 µM
same,LC50,SF-539,74.2 µM
same,GI50,OVCAR-5,12.7 µM
same,TGI,OVCAR-5,97 µM
same,LC50,SW-620 [2],56.6 µM
same,GI50,RXF 393,4.32 µM
same,TGI,RXF 393,29.9 µM
same,LC50,OVCAR-4 [3],> 100 µM
same,GI50,OVCAR-4 [4],1.67 µM
same,TGI,OVCAR-4 [4],> 100 µM
same,LC50,SNB-75,> 100 µM
same,LC50,CAKI-1,6.8 µM
same,GI50,HOP-92,5.74 µM
same,TGI,HOP-92,50.5 µM
same,LC50,SK-MEL-28,> 100 µM
same,GI50,LOX IMVI,3.26 µM
same,TGI,LOX IMVI,22.1 µM
same,GI50,UACC-257 [5],7.78 µM
same,TGI,UACC-257 [5],46.9 µM
same,GI50,IGROV-1,3.71 µM
same,TGI,IGROV-1,14.7 µM
same,LC50,Malme-3M [6],> 100 µM
same,GI50,Malme-3M [7],9.42 µM
same,TGI,Malme-3M [7],35.3 µM
same,LC50,NCI-H226,> 100 µM
same,LC50,NCI-H460,> 100 µM
same,GI50,EKVX,4.92 µM
same,TGI,EKVX,> 100 µM
same,GI50,MDA-MB-435,2.83 µM
same,TGI,MDA-MB-435,13.1 µM
same,GI50,HOP-62,7.43 µM
same,TGI,HOP-62,44.2 µM
same,LC50,NCI-H23,> 100 µM
same,LC50,SF-295,> 100 µM
same,LC50,UACC-257 [8],> 100 µM
same,LC50,TK-10,75.8 µM
same,GI50,MDA-MB-231,6.16 µM
same,TGI,MDA-MB-231,28.3 µM
COc1ccc(C(=O)/C=C/c2cc3ccccc3[nH]c2=O)cc1,GI50,SF-268,2.85 µM
same,TGI,SF-268,9.77 µM
same,GI50,SK-MEL-2,3.91 µM
same,TGI,SK-MEL-2,40.1 µM
same,LC50,SR,> 100 µM
same,GI50,SW-620 [1],3.41 µM
same,TGI,SW-620 [1],8.89 µM
same,LC50,SK-MEL-5,45 µM
same,GI50,HCT-15,3.18 µM
same,TGI,HCT-15,21.1 µM
same,LC50,COLO 205,77.6 µM
same,GI50,OVCAR-3,2.49 µM
same,TGI,OVCAR-3,6.72 µM
same,GI50,UACC-62,4.38 µM
same,TGI,UACC-62,19.3 µM
same,LC50,SF-539,45.5 µM
same,GI50,OVCAR-5,3.6 µM
same,TGI,OVCAR-5,18.4 µM
same,LC50,SW-620 [2],40.2 µM
same,GI50,RXF 393,3.41 µM
same,TGI,RXF 393,8.53 µM
same,LC50,OVCAR-4 [3],> 100 µM
same,GI50,OVCAR-4 [4],2.94 µM
same,TGI,OVCAR-4 [4],> 100 µM
same,LC50,SNB-75,47.2 µM
same,LC50,CAKI-1,6.9 µM
same,GI50,HOP-92,2.97 µM
same,TGI,HOP-92,8.76 µM
same,LC50,SK-MEL-28,> 100 µM
same,GI50,LOX IMVI,1.85 µM
same,TGI,LOX IMVI,5.54 µM
same,GI50,UACC-257 [5],4.9 µM
same,TGI,UACC-257 [5],18 µM
same,LC50,NCI-H226,> 100 µM
same,LC50,NCI-H460,66.8 µM
same,GI50,EKVX,4.4 µM
same,TGI,EKVX,83.8 µM
same,GI50,MDA-MB-435,3.92 µM
same,TGI,MDA-MB-435,17.4 µM
same,GI50,HOP-62,3.68 µM
same,TGI,HOP-62,11.6 µM
same,LC50,NCI-H23,> 100 µM
same,LC50,SF-295,80.8 µM
same,LC50,UACC-257 [8],65.5 µM
same,LC50,TK-10,> 100 µM
same,GI50,MDA-MB-231,3.29 µM
same,TGI,MDA-MB-231,17.9 µM

# Source: ChEMBL document CHEMBL2086296, “Synthesis of novel quinoline-2-one based chalcones of potential anti-tumor activity” (Eur J Med Chem, 2012)
